The results in this text go back to ChEMBL document CHEMBL3272012, “5-(Tetradecyloxy)-2-furancarboxylic acid and related hypolipidemic fatty acid-like alkyloxyarylcarboxylic acids” (J Med Chem, 1977).

For series [1], the system named is Rattus norvegicus. Put plainly: Hypolipidemic activity in Wistar rat assessed as reduction in plasma cholesterol level at 489 umol/kg/day administered through diet for 4 days. Type of series: functional. To be noted: 96 h. In outline: (§1)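 Young male Wistar rats, 170-190 g initial weight, groups of six, given compound mixed thoroughly into Purina Lab Chow ad libitum for 4 or 10 days as stated. Daily dose calculated from food consumption and body weight. Bled by cardiac puncture at end of treatment; plasma cholesterol measured by automated procedure. Expressed as percent reduction versus simultaneous untreated control group; Student's t test.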

Series [2] deals with Rattus norvegicus. Briefly: Hypolipidemic activity in Wistar rat assessed as reduction in plasma triglyceride level at 489 umol/kg/day administered through diet for 4 days. To be noted: 96 h. Type of series: functional.
The subject of series [3] is Rattus norvegicus. Put plainly: Hypolipidemic activity in Wistar rat assessed as reduction in plasma cholesterol level at 430 umol/kg/day administered through diet for 4 days. Type of series: functional. To be noted: 96 h. In outline:
as §1

Series [4] deals with Rattus norvegicus. Put plainly: Increase in liver weight in Wistar rat at 401 umol/kg/day administered through diet for 4 days. Type of series: ADME, organism-based. To be noted: in vivo, po, 96 h. In outline:
(§2)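 Male Wistar rats (170-190 g initial), groups of six, dosed via diet ad libitum for 4 or 10 days, daily dose from food consumption. Liver wet weight measured, expressed as g/100 g final body weight, compared with untreated controls run simultaneously.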

For series [5], the system named is Rattus norvegicus. Briefly: Increase in liver weight in Wistar rat at 430 umol/kg/day administered through diet for 4 days. Type of series: ADME, organism-based. To be noted: in vivo, po, 96 h. The method in brief: as §2
In series [6] the test system is Rattus norvegicus. Put plainly: Hypolipidemic activity in Wistar rat assessed as reduction in plasma triglyceride level at 401 umol/kg/day administered through diet for 4 days. Type of series: functional. To be noted: 96 h. In outline:
(§3)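 Young male Wistar rats (initial weight 170-190 g), groups of six, fed compound mixed into Purina Lab Chow ad libitum for 4 or 10 days; daily dose calculated from food consumption and body weight. Bled by cardiac puncture; plasma cholesterol and triglycerides by automated procedures; percent reduction versus simultaneous untreated controls, Student's t test.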

For series [7], the system named is Rattus norvegicus. Briefly: Hypolipidemic activity in Wistar rat assessed as reduction in plasma cholesterol level at 401 umol/kg/day administered through diet for 4 days. Type of series: functional. To be noted: 96 h. In outline:
(§4)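 Young male Wistar rats, 170-190 g at start, in groups of six, given compound mixed into Purina Lab Chow ad libitum for 4 or 10 days as stated. Daily dose was calculated from food consumption and body weight. Plasma was taken by cardiac puncture at the end and cholesterol measured by automated procedure. Results are % reduction versus a concurrent untreated control group, with Student's t test.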

Series [8] concerns Rattus norvegicus. Briefly: Hypolipidemic activity in Wistar rat assessed as reduction in plasma triglyceride level at 430 umol/kg/day administered through diet for 4 days. Type of series: functional. To be noted: 96 h. In outline: as §3
The subject of series [9] is Rattus norvegicus. Put plainly: Hypolipidemic activity in Wistar rat assessed as reduction in plasma cholesterol level at 411 umol/kg/day administered through diet for 10 days. Type of series: functional. To be noted: 240 h. The method in brief:
as §4

For series [10], the system named is Rattus norvegicus. Briefly: Hypolipidemic activity in Wistar rat assessed as reduction in plasma triglyceride level at 411 umol/kg/day administered through diet for 10 days. Type of series: functional. To be noted: 240 h.
Series [11] has as its system Rattus norvegicus. Put plainly: Hypolipidemic activity in Wistar rat assessed as reduction in plasma cholesterol level at 420 umol/kg/day administered through diet for 10 days. Type of series: functional. To be noted: 240 h. In outline:
as §1

For series [12], the system named is Rattus norvegicus. Put plainly: Hypolipidemic activity in Wistar rat assessed as reduction in plasma triglyceride level at 420 umol/kg/day administered through diet for 10 days. To be noted: 240 h. Type of series: functional. The method in brief:
as §3

Series [13] has as its system Rattus norvegicus. Put plainly: Increase in cholesterol level in Wistar rat liver at 420 umol/kg/day administered through diet for 10 days. Type of series: ADME, organism-based. To be noted: in vivo, po, 240 h. The method in brief:
(§5)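 Male Wistar rats (170-190 g), six per group, given compound by admixture to lab chow ad libitum for 4 or 10 days, dose derived from food intake. Liver cholesterol determined by automated procedure, expressed as mg/g wet tissue, compared with an untreated control group by Student's t test.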

Series [14] relates to Rattus norvegicus. Briefly: Increase in liver weight in Wistar rat at 420 umol/kg/day administered through diet for 10 days. To be noted: in vivo, po, 240 h. Type of series: ADME, organism-based.
In series [15] the test system is Rattus norvegicus. Briefly: Increase in cholesterol level in Wistar rat liver at 430 umol/kg/day administered through diet for 4 days. Type of series: ADME, organism-based. To be noted: in vivo, po, 96 h. In outline: as §5
Series [16] concerns Rattus norvegicus. Put plainly: Hypolipidemic activity in Wistar rat assessed as reduction in plasma cholesterol level at 606 umol/kg/day administered through diet for 10 days. Type of series: functional. To be noted: 240 h. In outline: as §3
Series [17] concerns Rattus norvegicus. Put plainly: Increase in liver weight in Wistar rat at 606 umol/kg/day administered through diet for 10 days. Type of series: ADME, organism-based. To be noted: in vivo, po, 240 h.
For series [18], the system named is Rattus norvegicus. Briefly: Hypolipidemic activity in Wistar rat assessed as reduction in plasma triglyceride level at 606 umol/kg/day administered through diet for 10 days. Type of series: functional. To be noted: 240 h.
Series [19] relates to Rattus norvegicus. Briefly: Hypolipidemic activity in Wistar rat assessed as reduction in plasma triglyceride level at 449 umol/kg/day administered through diet for 4 days. Type of series: functional. To be noted: 96 h.
Series [20] relates to Rattus norvegicus. Put plainly: Hypolipidemic activity in Wistar rat assessed as reduction in plasma cholesterol level at 449 umol/kg/day administered through diet for 4 days. Type of series: functional. To be noted: 96 h. The method in brief: as §1
The subject of series [21] is Rattus norvegicus. Put plainly: Increase in liver weight in Wistar rat at 449 umol/kg/day administered through diet for 4 days. To be noted: in vivo, po, 96 h. Type of series: ADME, organism-based.
Series [22] deals with Rattus norvegicus. Briefly: Increase in liver weight in Wistar rat at 482 umol/kg/day administered through diet for 4 days. Type of series: ADME, organism-based. To be noted: in vivo, po, 96 h. In outline:
as §2

Series [23] has as its system Rattus norvegicus. Briefly: Hypolipidemic activity in Wistar rat assessed as reduction in plasma triglyceride level at 482 umol/kg/day administered through diet for 4 days. Type of series: functional. To be noted: 96 h. The method in brief:
as §3

In series [24] the test system is Rattus norvegicus. Put plainly: Hypolipidemic activity in Wistar rat assessed as reduction in plasma cholesterol level at 482 umol/kg/day administered through diet for 4 days. Type of series: functional. To be noted: 96 h. The method in brief: as §1
Series [25] concerns Rattus norvegicus. Briefly: Hypolipidemic activity in Wistar rat assessed as reduction in plasma triglyceride level at 418 umol/kg/day administered through diet for 4 days. Type of series: functional. To be noted: 96 h. In outline:
as §3

The subject of series [26] is Rattus norvegicus. Briefly: Increase in liver weight in Wistar rat at 418 umol/kg/day administered through diet for 4 days. Type of series: ADME, organism-based. To be noted: in vivo, po, 96 h. The method in brief:
as §2

The subject of series [27] is Rattus norvegicus. Briefly: Hypolipidemic activity in Wistar rat assessed as reduction in plasma cholesterol level at 418 umol/kg/day administered through diet for 4 days. Type of series: functional. To be noted: 96 h. The method in brief:
as §1

For series [28], the system named is Rattus norvegicus. Put plainly: Hypolipidemic activity in Wistar rat assessed as reduction in plasma triglyceride level at 505 umol/kg/day administered through diet for 4 days. Type of series: functional. To be noted: 96 h.
Series [29] has as its system Rattus norvegicus. Put plainly: Increase in liver weight in Wistar rat at 505 umol/kg/day administered through diet for 4 days. Type of series: ADME, organism-based. To be noted: in vivo, po, 96 h.
Series [30] concerns Rattus norvegicus. Briefly: Hypolipidemic activity in Wistar rat assessed as reduction in plasma cholesterol level at 505 umol/kg/day administered through diet for 4 days. Type of series: functional. To be noted: 96 h. In outline: as §1
Series [31] deals with Rattus norvegicus. Briefly: Hypolipidemic activity in Wistar rat assessed as reduction in plasma triglyceride level at 491 umol/kg/day administered through diet for 4 days. Type of series: functional. To be noted: 96 h.
Series [32] deals with Rattus norvegicus. Briefly: Hypolipidemic activity in Wistar rat assessed as reduction in plasma cholesterol level at 491 umol/kg/day administered through diet for 4 days. Type of series: functional. To be noted: 96 h. The method in brief:
as §1

Series [33] relates to Rattus norvegicus. Briefly: Increase in liver weight in Wistar rat at 491 umol/kg/day administered through diet for 4 days. Type of series: ADME, organism-based. To be noted: in vivo, po, 96 h.
Series [34] relates to Rattus norvegicus. Put plainly: Hypolipidemic activity in Wistar rat assessed as reduction in plasma triglyceride level at 439 umol/kg/day administered through diet for 10 days. Type of series: functional. To be noted: 240 h. In outline: as §3
In series [35] the test system is Rattus norvegicus. Briefly: Increase in liver weight in Wistar rat at 439 umol/kg/day administered through diet for 10 days. Type of series: ADME, organism-based. To be noted: in vivo, po, 240 h. In outline: as §2
The subject of series [36] is Rattus norvegicus. Briefly: Hypolipidemic activity in Wistar rat assessed as reduction in plasma cholesterol level at 439 umol/kg/day administered through diet for 10 days. Type of series: functional. To be noted: 240 h. The method in brief: as §1

Consider `CCCCCCCCCCCC(=O)Nc1ccc(C(=O)OCC)cc1`, for which the inhibition in vivo at 489 µmol/kg in the series on Rattus norvegicus [1] and in the series on Rattus norvegicus [2] was 0% each time.

`CCCCCCCCCCCCCCCCOc1cccc(C(=O)OC)c1`: the inhibition in vivo at 430 µmol/kg in the series on Rattus norvegicus [3] and with Rattus norvegicus [8] was 0% each time. The Activity came to 0% with Rattus norvegicus [4] and 3% in the series on Rattus norvegicus [5]. Also, the inhibition in vivo at 401 µmol/kg in the series with Rattus norvegicus [6] and in the series with Rattus norvegicus [7] was 0% throughout.

`CCCCCCCCCCc1ccc(C(=O)CC(=O)OC)cc1`: the inhibition in vivo at 411 µmol/kg in the series on Rattus norvegicus [9] was 30%; with Rattus norvegicus [10] it was 69%.

For `CCCCCCCCCCCCCCOc1ccc(SCC(=O)O)cc1`, the inhibition in vivo at 420 µmol/kg in the series on Rattus norvegicus [11] came to 16%; in the series on Rattus norvegicus [12], 11%. Besides, the Activity in the series with Rattus norvegicus [13] is reported as 3%; with Rattus norvegicus [14], 0%.

In the case of `CCCCCCCCCCCCCCOc1ccc(C(=O)OC)o1`, the inhibition in vivo at 430 µmol/kg amounted to 32% in the series on Rattus norvegicus [3] and 67% in the series on Rattus norvegicus [8]. Moreover, the Activity in the series on Rattus norvegicus [5] is 8%; in the series with Rattus norvegicus [15], 0%.

`CCCCCCc1ccc(C(=O)CC(=O)OC)cc1`: the inhibition in vivo at 606 µmol/kg with Rattus norvegicus [16] is 2%; with Rattus norvegicus [18] it was 35%. For the same compound, the Activity in the series with Rattus norvegicus [17] was 2%.

Regarding `CCCCCCCCCCCCCCOc1ccc(C(=O)N(CC)CC)cc1`, the inhibition in vivo at 449 µmol/kg in the series on Rattus norvegicus [19] and in the series with Rattus norvegicus [20] was 0% each time. This compound also had an Activity in the series with Rattus norvegicus [21] of 5%.

In the series on Rattus norvegicus [22], `CCCCCCCCCCCCCCOc1ccc(C#N)cc1` displayed an Activity of 4%. The inhibition in vivo at 482 µmol/kg with Rattus norvegicus [23] is 6%; with Rattus norvegicus [24], 10%.

`CCCCCCCCCCCCCCOc1ccc(C(=O)OCC)cc1Cl`: the inhibition in vivo at 418 µmol/kg in the series with Rattus norvegicus [25] and in the series on Rattus norvegicus [27] was 0% throughout. In the series with Rattus norvegicus [26], this compound returned an Activity of 0%.

As for `CCCCCCCCCCCCOc1cccc(C(=O)OC)c1`, the figures for the inhibition in vivo at 505 µmol/kg in the series on Rattus norvegicus [28] and in the series on Rattus norvegicus [30] were 55% and 7%, respectively. This compound also came in with an Activity in the series with Rattus norvegicus [29] of 4%.

For `CCCCCCCCCCCCCCOc1ccccc1C(=O)OC`, the inhibition in vivo at 491 µmol/kg in the series with Rattus norvegicus [31] and in the series with Rattus norvegicus [32] was 0% in each case. Besides, the Activity in the series with Rattus norvegicus [33] is 0%.

`CCCCCCCCCCCCCCOc1ccc(C(=O)CC(N)=O)cc1`: the inhibition in vivo at 439 µmol/kg in the series with Rattus norvegicus [34] worked out at 3%; in the series with Rattus norvegicus [36] it was 4%. Further, the Activity in the series on Rattus norvegicus [35] stood at 8%.
